Laboratory results reported in ChEMBL document CHEMBL4396973, “Design and development of a series of borocycles as selective, covalent kallikrein 5 inhibitors” (Bioorg Med Chem Lett, 2019).

Tests used:
[1] = biological target: T1, Suppressor of tumorigenicity 14 protein (Homo sapiens, UniProt Q9Y5Y6); assay: Inhibition of recombinant human N-terminal Met and 6-His-tagged matriptase (G596 to V855 residues) expressed in Escherichia coli using Boc-QAR-AMC as substrate incubated for 40 mins by FLINT assay
T1 sequence (Q9Y5Y6 whole entry): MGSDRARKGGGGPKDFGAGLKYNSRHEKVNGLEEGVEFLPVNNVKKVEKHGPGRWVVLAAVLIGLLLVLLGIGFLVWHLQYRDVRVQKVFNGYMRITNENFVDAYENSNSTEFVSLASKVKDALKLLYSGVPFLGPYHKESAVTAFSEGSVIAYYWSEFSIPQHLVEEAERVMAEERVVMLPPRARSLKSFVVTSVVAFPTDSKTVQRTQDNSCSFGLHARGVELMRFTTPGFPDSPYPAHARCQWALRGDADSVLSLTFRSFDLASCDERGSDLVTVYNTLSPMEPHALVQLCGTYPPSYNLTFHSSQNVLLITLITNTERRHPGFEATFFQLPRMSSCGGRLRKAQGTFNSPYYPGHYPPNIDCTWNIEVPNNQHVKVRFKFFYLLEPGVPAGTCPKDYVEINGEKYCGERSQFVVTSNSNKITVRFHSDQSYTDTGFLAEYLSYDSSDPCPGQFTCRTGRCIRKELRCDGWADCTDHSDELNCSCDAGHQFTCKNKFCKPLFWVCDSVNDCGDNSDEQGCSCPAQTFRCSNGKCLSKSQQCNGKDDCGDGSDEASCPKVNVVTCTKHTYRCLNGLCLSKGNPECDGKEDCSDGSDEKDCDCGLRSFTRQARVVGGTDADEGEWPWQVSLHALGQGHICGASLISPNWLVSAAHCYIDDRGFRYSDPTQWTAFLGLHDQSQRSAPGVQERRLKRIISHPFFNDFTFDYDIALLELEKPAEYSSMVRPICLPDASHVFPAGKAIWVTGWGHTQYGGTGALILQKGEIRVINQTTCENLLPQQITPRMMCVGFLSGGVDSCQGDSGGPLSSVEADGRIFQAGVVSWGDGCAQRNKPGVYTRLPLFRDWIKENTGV

[2] = biological target: T2, Neutrophil elastase (Homo sapiens, UniProt P08246); assay: Inhibition of human neutrophil elastase using MeOSuc-AAPV-AMC as substrate incubated for 40 mins by FLINT assay
T2 sequence (P08246 whole entry): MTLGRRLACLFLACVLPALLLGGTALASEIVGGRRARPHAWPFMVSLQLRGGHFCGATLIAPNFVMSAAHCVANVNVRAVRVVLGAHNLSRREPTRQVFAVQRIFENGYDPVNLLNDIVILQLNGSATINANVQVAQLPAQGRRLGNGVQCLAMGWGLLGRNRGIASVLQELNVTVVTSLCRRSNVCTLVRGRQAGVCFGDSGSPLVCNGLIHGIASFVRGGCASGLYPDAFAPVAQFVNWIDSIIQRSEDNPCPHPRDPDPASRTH

[3] = biological target: T3, Kallikrein-5 (Homo sapiens, UniProt Q9Y337); assay: Inhibition of human recombinant 6His-Q-FLAG-tagged KLK5 expressed in baculovirus infected Sf9 insect cells using (Tos-Gly-Pro-Arg)2[R110].2TFA as substrate measured at 30 secs interval for 5 mins using 1 x 10'10M enzyme by FLINT assay
T3 sequence (Q9Y337 whole entry): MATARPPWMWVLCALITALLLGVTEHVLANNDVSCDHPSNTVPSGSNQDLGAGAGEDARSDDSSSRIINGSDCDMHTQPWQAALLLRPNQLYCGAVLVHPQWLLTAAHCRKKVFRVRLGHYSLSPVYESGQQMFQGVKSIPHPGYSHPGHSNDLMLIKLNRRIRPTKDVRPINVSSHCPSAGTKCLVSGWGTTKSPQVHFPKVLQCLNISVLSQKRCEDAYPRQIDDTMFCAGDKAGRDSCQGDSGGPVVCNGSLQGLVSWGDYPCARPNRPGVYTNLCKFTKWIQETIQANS

[4] = species on record: Homo sapiens; assay: Selectivity ratio of IC50 for human C-terminal 6-His-tagged KLKB1 (G20 to A638 residues) expressed in mouse NS0 cells to IC50 for human recombinant 6His-Q-FLAG-tagged KLK5 expressed in baculovirus infected Sf9 insect cells
[5] = biological target: Urokinase-type plasminogen activator (Homo sapiens, UniProt P00749); assay: Inhibition of recombinant human C-terminal 10-His-tagged urokinase (M1 to L431 residues) expressed in mouse NS0 cells using Z-GGR-AMC as substrate incubated for 40 mins by FLINT assay
[6] = biological target: Coagulation factor X (Homo sapiens, UniProt P00742); assay: Inhibition of recombinant human C-terminal 10-His-tagged factor Xa (L24 to K488 residues) expressed in baculovirus infected Sf21 insect cells using Mca-RPKPVE-Nval-WRK(Dnp)-NH2 as substrate incubated for 40 mins by FLINT assay
[7] = biological target: T3, Kallikrein-5; assay: Inhibition of human recombinant 6His-Q-FLAG-tagged KLK5 expressed in baculovirus infected Sf9 insect cells using (Tos-Gly-Pro-Arg)2[R110].2TFA as substrate measured at 30 secs interval for 5 mins by FLINT assay
Method in brief: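 Standard KLK5 assay format. Its theoretical tight-binding limit corresponds to pIC50 8.4.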

[8] = biological target: T4, Kallikrein-1 (Homo sapiens, UniProt P06870); assay: Inhibition of human recombinant N-terminal His-tagged and enterokinase cleavage site-fused KLK1 (19 to 262 residues) expressed in baculovirus infected Sf9 insect cells using R110 labelled GSK3162232A as substrate measured at 30 secs interval for 5 mins by FLINT assay
[9] = biological target: Plasma kallikrein (Homo sapiens, UniProt P03952); assay: Inhibition of human C-terminal 6-His-tagged KLKB1 (G20-A638 residues) expressed in mouse NS0 cells using PFR-AMC as substrate incubated for 40 mins by FLINT assay
[10] = biological target: T5, Kallikrein-8 (Homo sapiens, UniProt O60259); assay: Inhibition of recombinant human C-terminal 10-His-tagged KLK8 (Gln29 to Gly260 residues) expressed in mouse NS0 cells using BOC-VPR-AMC as substrate incubated for 40 mins by FLINT assay
T5 sequence (O60259 whole entry): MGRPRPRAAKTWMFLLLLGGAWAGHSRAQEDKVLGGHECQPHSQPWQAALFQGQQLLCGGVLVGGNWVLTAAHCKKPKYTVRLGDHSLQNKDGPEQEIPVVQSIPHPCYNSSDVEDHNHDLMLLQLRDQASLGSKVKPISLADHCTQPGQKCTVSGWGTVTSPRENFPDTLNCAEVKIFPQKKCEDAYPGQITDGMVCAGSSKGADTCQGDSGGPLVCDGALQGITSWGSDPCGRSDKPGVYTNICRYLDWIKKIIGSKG

[11] = biological target: Kallikrein-7 (Homo sapiens, UniProt P49862); assay: Inhibition of recombinant human C-terminal 10-His-tagged KLK7 (Glu23 to His252 residues) expressed in mouse NS0 cells using 5-FAM-E-A-L-Y-L-V-S-G-C(5-TAMRA) as substrate incubated for 40 mins by FLINT assay
[12] = biological target: Prothrombin (Homo sapiens, UniProt P00734); assay: Inhibition of human recombinant C-terminal 10-His-tagged thrombin (M1 to E622 residues) expressed in mouse NS0 cells using BOC-VPR-AMC as substrate incubated for 40 mins by FLINT assay
[13] = Dissociation constant, borocycle pKa of the compound; type: physicochemical
[14] = biological target: T6, Kallikrein-14 (Homo sapiens, UniProt Q9P0G3); assay: Inhibition of recombinant human C-terminal 10-His-tagged KLK14 (Q19 to M248 residues) expressed in mouse NS0 cells using BOC-VPR-AMC as substrate incubated for 40 mins by FLINT assay
T6 sequence (Q9P0G3 whole entry): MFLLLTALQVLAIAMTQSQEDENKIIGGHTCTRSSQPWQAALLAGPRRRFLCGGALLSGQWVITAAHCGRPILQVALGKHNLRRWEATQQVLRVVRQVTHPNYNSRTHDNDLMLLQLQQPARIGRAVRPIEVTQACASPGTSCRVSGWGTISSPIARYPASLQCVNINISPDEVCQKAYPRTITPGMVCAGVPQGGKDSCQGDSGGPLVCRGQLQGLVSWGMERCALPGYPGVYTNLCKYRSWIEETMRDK

[15] = biological target: T4, Kallikrein-1; assay: Inhibition of human recombinant N-terminal His-tagged and enterokinase cleavage site-fused KLK1 (19 to 262 residues) expressed in baculovirus infected Sf9 insect cells at 10 uM using R110 labelled GSK3162232A as substrate measured at 30 secs interval for 5 mins by FLINT assay relative to control

| SMILES | IC50 [1] [µM] | IC50 [2] [µM] | IC50 [3] [µM] | IC50 [5] [µM] | IC50 [6] [µM] | IC50 [7] [µM] | IC50 [8] [µM] | IC50 [9] [µM] | IC50 [10] [µM] | IC50 [11] [µM] | IC50 [12] [µM] | pKa [13] | IC50 [14] [µM] | inhibition [15] [%] | Ratio IC50 [4] |
| --- | --- | --- | --- | --- | --- | --- | --- | --- | --- | --- | --- | --- | --- | --- | --- |
| N=C(N)c1ccc(C2Cc3ccc(F)cc3B(O)O2)cc1OCc1cccnc1 (racemic) | 10 | 31.6 | 0.00794 | > 100 | 63.1 | 0.00631 | 3.98 | 0.0794 | 0.316 | > 100 | 10 | 4.66 | 0.316 | – | 10 |
| N=C(N)c1ccc(COc2cccc3c2B(O)OC3)cc1 | – | – | – | – | – | 31.6 | 501 | – | – | – | – | – | – | – | – |
| N=C(N)c1ccc(CC2OB(O)c3cc(C(F)(F)F)ccc32)cc1OCc1cccnc1 (racemic) | 31.6 | > 100 | 0.00251 | > 100 | 31.6 | 0.0126 | > 10 | 0.2 | 2 | > 100 | 20 | 4.51 | 12.6 | 24 | 10 |
| N=C(N)c1ccc(C2Cc3ccc(C(F)(F)F)cc3B(O)O2)cc1OCc1cccnc1 (racemic) | 2 | > 100 | 0.000501 | 12.6 | 1.58 | – | 0.398 | 0.01 | 0.0251 | 39.8 | 3.98 | 4.54 | 0.126 | – | – |
| N=C(N)c1ccc(Oc2ccc3c(c2)B(O)OC3)cc1 | – | – | – | – | – | 50.1 | 25.1 | – | – | – | – | – | – | – | – |
| N=C(N)c1ccc(C2Cc3ccccc3B(O)O2)cc1OCc1ccccc1Cl (racemic) | 7.94 | 6.31 | 0.00794 | 50.1 | 10 | 0.01 | 0.631 | 0.0501 | 0.251 | 39.8 | 3.16 | – | 1.58 | – | 10 |
| N=C(N)c1ccc(COc2ccc3c(c2)B(O)OC3)cc1 | – | – | – | – | – | 39.8 | 39.8 | – | – | – | – | – | – | – | – |
| N=C(N)c1ccc(NCC2Cc3ccccc3B(O)O2)cc1 (racemic) | – | – | – | – | – | 1.58 | > 10 | – | – | – | – | – | – | 35 | – |
| Cc1cccc2c1B(O)OC(c1ccc(C(=N)N)c(OCc3cccnc3)c1)C2 (racemic) | 1.26 | 0.794 | 0.0251 | 5.01 | 50.1 | 0.0251 | > 10 | 0.0794 | 1.58 | > 100 | 3.16 | – | 0.398 | 27 | 10 |

More lines, main results first:

| IC50 [1] [µM] | IC50 [2] [µM] | IC50 [3] [µM] | IC50 [5] [µM] | IC50 [6] [µM] | IC50 [7] [µM] | IC50 [8] [µM] | IC50 [9] [µM] | IC50 [10] [µM] | IC50 [11] [µM] | IC50 [12] [µM] | pKa [13] | IC50 [14] [µM] | inhibition [15] [%] | SMILES | Ratio IC50 [4] |
| --- | --- | --- | --- | --- | --- | --- | --- | --- | --- | --- | --- | --- | --- | --- | --- |
| – | – | – | – | – | 398 | 79.4 | – | – | – | – | – | – | – | N=C(N)c1ccc(C2OB(O)c3ccccc32)cc1 (racemic) | – |
| – | – | – | – | – | 6.31 | 158 | – | – | – | – | – | – | – | N=C(N)c1ccc(COc2ccc3c(c2)COB3O)cc1 | – |
| – | – | – | – | – | 12.6 | 158 | – | – | – | – | – | – | – | N=C(N)c1cccc(COc2ccc3c(c2)B(O)OC3)c1 | – |
| – | – | – | – | – | 3.98 | 0.501 | – | – | – | – | – | – | – | N=C(N)c1cccc(C2Cc3ccccc3B(O)O2)c1 (racemic) | – |
| 0.0126 | 15.8 | 0.00501 | 0.0631 | 2 | 0.00794 | 1.58 | 0.00501 | 0.1 | 39.8 | 0.398 | – | 0.251 | – | N=C(N)c1ccc(C2Cc3ccccc3B(O)O2)cc1OCc1cccc(Cl)c1 (racemic) | 10 |
| – | – | – | – | – | 6.31 | 10 | – | – | – | – | – | – | – | N=C(N)c1ccc(OCc2ccc3c(c2)B(O)OC3)cc1 | – |
| 15.8 | 1.26 | 0.00126 | 79.4 | 5.01 | – | 3.98 to 6.31 | 0.2 | 0.251 | > 100 | 2 | 4.26 | 0.2 | – | N=C(N)c1ccc(C2Cc3cc(Cl)c(F)cc3B(O)O2)cc1OCc1cccnc1 (racemic) | – |
| – | – | – | – | – | 200 | 7.94 | – | – | – | – | – | – | – | N=C(N)c1ccc(CNc2cccc3c2B(O)OC3)cc1 | – |
| – | – | – | – | – | 39.8 | 63.1 | – | – | – | – | – | – | – | N=C(N)c1ccc(C2CCCB(O)O2)cc1 (racemic) | – |
| 63.1 | 1.58 | 0.00158 | 79.4 | 5.01 | 0.0126 | 0.316 to 3.98 | 0.794 | 7.94 | > 100 | 2 | 4.77 | 12.6 | – | N=C(N)c1ccc(CC2OB(O)c3cc(F)ccc32)cc1OCc1cccnc1 (racemic) | 10 |
